Hits are enriched below; roughly 1.8% of the tested compounds scored in any of these assays.
CHRM5 agonist: agonists of human muscarinic M5 receptor (CHRM5); CHO-K1 hM5 cells, Fluo-8 calcium fluorescence; 0% DMSO wells, 100% maximal acetylcholine response; activation, % at 3 µM; AID 624037; 360,000 tested, 0.19% active;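 active means activation above the run's mean over test compounds plus 3 SD, cut at about 23% in these data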;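 further: signal is peak over basal fluorescence ratio across the kinetic read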
Target sequence (P08912 whole entry, looked up): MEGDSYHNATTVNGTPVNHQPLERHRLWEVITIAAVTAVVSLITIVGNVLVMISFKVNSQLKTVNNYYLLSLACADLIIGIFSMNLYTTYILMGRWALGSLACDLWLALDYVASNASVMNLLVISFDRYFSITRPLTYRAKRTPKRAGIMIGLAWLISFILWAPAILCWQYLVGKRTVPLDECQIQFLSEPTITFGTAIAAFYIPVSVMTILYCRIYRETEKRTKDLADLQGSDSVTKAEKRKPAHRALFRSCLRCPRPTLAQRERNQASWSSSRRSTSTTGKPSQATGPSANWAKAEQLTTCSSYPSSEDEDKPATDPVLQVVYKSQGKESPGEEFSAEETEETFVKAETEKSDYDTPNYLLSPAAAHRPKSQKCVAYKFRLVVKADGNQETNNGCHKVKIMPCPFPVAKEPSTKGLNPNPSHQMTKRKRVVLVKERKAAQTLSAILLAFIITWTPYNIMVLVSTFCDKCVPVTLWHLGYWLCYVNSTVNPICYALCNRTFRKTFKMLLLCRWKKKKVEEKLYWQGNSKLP
M4 ag: agonists of human muscarinic M4 receptor (CHRM4); AID 624127; 360,000 tested, 0.14% active; CHO-K1 hM4/Gqi5, Fluo-8 calcium fluorescence; vehicle 0%, full acetylcholine response 100%; P08173; activation, % at 3 µM;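 active means activation above the run mean over all test wells plus 3 SD, cut at about 32% in these data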;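 further: peak over basal fluorescence ratio per well then scaled between controls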
CHRM5 PAM: CHRM5 positive allosteric modulation | P08912 | CHO-K1 hM5, Fluo-8 calcium, ACh EC20 PAM; 0% = ACh EC20, 100% = ACh EC100 | activation, % at 3 µM | 360,000 tested, 0.3% active;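 active means activation above the run cutoff, the mean activation of all test compounds plus 3 SD, cut at about 18% in these data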
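Measured by: Fluo-8 calcium fluorescence; material: human M5 receptor in CHO-K1 cells; schedule: Post-acetylcholine fluorescence recording 140 s; benchmarks: low control EC20 acetylcholine (0%), high control EC100 acetylcholine (100%); read-out: Max/basal fluorescence ratio as % of EC20–EC100 ACh window; compound: single dose, 3 µM nominal final test concentration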
CHRM4 PAM: CHRM4 positive allosteric modulation. P08173. CHO-K1 hM4/Gqi5, Fluo-8 calcium fluorescence, ACh EC20; 0% = ACh EC20, 100% = maximal ACh. activation, % at 3 µM. 360,000 tested, 0.4% active. AID 624126;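 active means activation above its plate's cutoff, the mean activation of sample wells plus 3 SD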
CHRM5 antagonist: CHRM5 antagonism in calcium assay; P08912; CHO-hM5 cells, Fluo-8 calcium fluorescence, ACh EC80; inhibition, % at 3 µM; 360,000 tested, 0.59% active; AID 624040;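 active means inhibition above a per-plate cutoff, the mean of that plate's test compounds plus 3 SD, cut at about 27% in these data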
CHRM4 antagonist: CHRM4 antagonism in calcium assay | CHO-hM4 cells, ACh EC80, Fluo-8 calcium fluorescence | inhibition, % at 3 µM | 360,000 tested, 0.73% active;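 active means inhibition above its plate's cutoff, the mean inhibition of sample wells plus 3 SD, cut at about 27% in these data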
A number is an active result; – = inactive.

SMILES	CHRM5 agonist	M4 ag	CHRM5 PAM	CHRM4 PAM	CHRM5 antagonist	CHRM4 antagonist
COCCCNC(=O)N1c2ccccc2Sc2ccccc21	–	–	–	–	–	–
CCC(=O)NC(C)C(c1cccs1)N1CCOCC1 (centres undefined)	–	–	–	–	–	–
CCCCCCn1c(=O)[nH]c2nc3cc(N)c(C)cc3nc2c1=O	104.1	36.9	–	–	37.2	–
O=C(c1cccc(OC2CCN(Cc3cc(F)cc(F)c3)CC2)c1)N1CCCC1	–	–	–	–	–	–
COc1cc(-c2nnc(COc3ccc4ccccc4c3)o2)cc(OC)c1OC	–	–	–	–	–	–
Cc1ccc(Cl)cc1NC(=O)COC(=O)CSc1ccccc1	–	–	–	–	–	–
CCOC(=O)c1c(NC(=O)CSc2nnc(-c3ccccc3)o2)sc(C(C)=O)c1C	–	–	–	15	–	–
COc1cc(C(O)c2nc(-c3ccc(N(C)C)cc3)cs2)ccc1F (centres undefined)	–	41	–	–	–	–
Cc1cc(/C=C2\C(=N)N3N=C(c4ccco4)SC3=NC2=O)c(C)n1Cc1ccccc1	–	–	–	–	–	–
CC1OC2CC(=O)OC2C2=C1C(=O)c1c(O)cccc1C2=O (centres undefined)	–	–	–	–	45	29
C=CCOc1cccc(CNc2cccc(C(=O)O)c2)c1	–	–	–	–	–	–
Cc1ccc(CNC(=O)CSc2nnc(CNC(=O)c3ccccc3)o2)cc1	–	–	–	23	–	–
CCN(CC)CCCNC(=O)c1ccc2c3n(nc2c1)-c1ccc(Cl)cc1CO3	–	–	–	–	–	–
Cc1cc(Cl)ccc1OCC(=O)NCc1ccncc1	–	–	–	–	–	–
CCCCNC(=O)CN(C1CCCCC1)S(C)(=O)=O	–	–	–	–	–	–
O=C1C(Cl)=C(Nc2ccc3cn[nH]c3c2)C(=O)c2ccccc21	–	–	–	–	28	39
COc1cc(CCC(=O)OCC(=O)N2CCc3ccccc32)cc(OC)c1OC	–	–	–	–	–	–
S=C1Cc2ccccc2N1	–	–	–	39	–	–
C[C@H](CO)N1C[C@H](C)[C@@H](CN(C)Cc2ccc(Cl)c(Cl)c2)Oc2c(NS(=O)(=O)c3ccc(F)cc3)cccc2C1=O	–	–	–	–	–	–
CC(C)C[C@H]1CNC(=S)N1CC1CCN(CCCCc2ccccc2)CC1	–	–	–	–	–	41.8
COc1ccc(N2CC(C(=O)Nc3ccc(S(=O)(=O)Nc4nccs4)cc3)CC2=O)c(OC)c1 (centres undefined)	–	–	–	–	–	–
Cc1cc(C)c2c(N)c(C(=O)Nc3ccccc3F)sc2n1	–	–	–	–	–	–
COc1ccc(NC(=O)/C(Cl)=C(/Cl)S(=O)Cc2ccc(Cl)cc2)cn1 (centres undefined)	–	–	–	–	–	30.2
Cc1cc(/C=C2\SC(=S)N(Cc3ccco3)C2=O)c(C)n1-c1ccccc1	–	–	22	–	–	–
OCCN1CCN(c2ncnc3c2ncn3[C@H]2CN(Cc3ccc4c(c3)OCO4)C[C@@H](CO)O2)CC1	–	–	–	–	–	–
SMILES	CHRM5 agonist	M4 ag	CHRM5 PAM	CHRM4 PAM	CHRM5 antagonist	CHRM4 antagonist
CC1(C(=O)NS(=O)(=O)c2ccccc2Cl)CCN1C(=O)CCC1CCCC1 (centres undefined)	–	–	–	–	–	–
CC[C@H](C)C1OC(=O)[C@@H](C)[C@@H](CC)NC(=O)[C@H](C)N(C)C(=O)C(C)(C)C(=O)C(C)NC(=O)[C@H](Cc2ccc(OC)cc2)N(C)C(=O)[C@H](C(C)C)N(C)C(=O)CNC(=O)[C@H](CC(C)C)N(C)C(=O)CNC1=O (some centres undefined)	–	–	–	22.7	–	–
Oc1ccc(Cl)cc1C1=NNC(c2ccc(Cl)cc2)C1 (centres undefined)	–	–	–	–	–	–
CCCC/C(O)=C1\C(=O)CC(C)(C)CC1=Nc1ccc(OC)cc1	–	–	–	–	–	30.5
Cc1cc(N2C(=O)C(O)=C(C(=O)c3cccs3)C2c2ccc(F)cc2)no1 (centres undefined)	–	–	19	–	–	–
CC(=O)N1c2ccccc2Sc2ccccc21	–	–	–	–	–	–
CC(=O)Oc1ccc(C(=O)Nc2ccc(S(=O)(=O)N3CCOCC3)cc2)cc1	–	–	–	–	–	–
Cc1ccc(CNCc2cc(Cl)ccc2O)cc1	–	–	–	–	–	–
Nc1c(C(=O)O)sc2nc(-c3ccccc3)cc(-c3ccc(F)cc3)c12	–	–	20.6	–	–	–

Screens (PubChem)
